In PMC9906001 (Pulmonary Circulation, 2023):
Several values for one entry are separate records, joined by “and”; a condition that tells them apart may be missing. Equal values may be shown once. Read-outs that look alike come from different tables or passages of the source.

What was measured:
[1] = system: Japanese patients with pulmonary arterial hypertension; assay: Safety: adverse events and safety parameters over 52 weeks; format: in vivo, human
In short: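 Over the 52 weeks of nebulised test compound (6 µg/breath, starting 3 breaths four times daily), AEs were coded by MedDRA v24.0 preferred term. Monitoring covered clinical laboratory tests, blood pressure, pulse, SpO2, ECG, chest X-ray, pulmonary function, arterial blood gas and body weight. Safety set: patients who received at least one dose.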

[2] = system: Japanese patients with pulmonary arterial hypertension; assay: Time to clinical worsening; format: in vivo, human
In short: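 Clinical worsening was defined as death, transplantation, hospitalisation for worsening PAH, or start of additional PAH-specific therapy. Followed during the 12-week main and 40-week long-term periods of open-label nebulised test compound (6 µg/breath, starting 3 breaths/session four times daily), in addition to background ERA and/or PDE5 inhibitor/sGC stimulator.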

[3] = Plasma pharmacokinetics in Japanese healthy adults, single inhalation; format: in vivo, human; details: 18 and 36 μg inhaled
[4] = system: Japanese patients with pulmonary arterial hypertension; assay: Hemodynamic measurements by right heart catheterization; format: in vivo, human
In short: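 RHC at baseline and Week 12, pre-inhalation and 15 and 30 min after inhaling test compound (6 µg/breath, starting 3 breaths four times daily). CO by thermodilution or indirect Fick per site, with the same method per patient. PVR = (mPAP−PAWP)/CO; PVRI = (mPAP−PAWP)/cardiac index (CO/BSA). Lower of 15/30-min PVRI taken as Week-12 "best". Significance: 95% CI of mean change excluding 0.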

[5] = system: Japanese patients with pulmonary arterial hypertension; assay: WHO functional class; format: in vivo, human
In short: (§1)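 Multicentre, non-randomised, single-arm study: 12-week main period plus 40-week extension. Nebulised test compound given as 0.6 mg/mL at 6 µg/breath, starting 3 breaths (18 µg)/session four times daily. Patients 18–75 y with PAH; stable background ERA/PDE5 inhibitor/sGC stimulator allowed; no other prostacyclin-pathway drugs. Secondary endpoints reported as change from baseline.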

[6] = Plasma pharmacokinetics in Japanese PAH patients; format: in vivo, human
[7] = system: Japanese patients with pulmonary arterial hypertension; assay: Quality of life, Minnesota Living with Heart Failure questionnaire; format: in vivo, human
In short: as §1

[8] = system: Japanese patients with pulmonary arterial hypertension; assay: NT-proBNP levels; format: in vivo, human
In short: as §1

[9] = system: Japanese patients with pulmonary arterial hypertension; assay: 6-minute walking distance and Borg Dyspnea Score; format: in vivo, human
In short: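 Single-arm, open-label study: test compound nebulised at 6 µg/breath from a 0.6 mg/mL solution, started at 3 breaths (18 µg)/session four times daily. Peak 6MWD taken 10–60 min after inhalation, trough 6MWD at least 4 h post-inhalation. Borg score was a secondary endpoint. Change from baseline; significance taken as a two-sided 95% CI excluding 0.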

[10] = 54 μg inhaled, non-Japanese PAH patients; cited from earlier work
[11] = system: Japanese patients with pulmonary arterial hypertension; details: lowest value among 5, 15, or 30 min after inhalation at Week 12, IBUKI study; cited from earlier work
[12] = system: Japanese patients with pulmonary arterial hypertension; details: baseline to week 16, study of selexipag in Japan; cited from earlier work
[13] = over 52 weeks, n = 17, listed as treprostinil
[14] = Week 12, 15 min post-inhalation, n = 17
[15] = Week 12, 30 min post-inhalation, n = 17
[16] = Week 12, post-inhalation best, n = 17
[17] = Week 12, pre-inhalation (trough treprostinil level), n = 17
[18] = Week 12, pre-inhalation, n = 17
[19] = human, plasma, inhaled or intranasal, 54 ug

## CCCCC[C@H](O)CC[C@@H]1[C@H]2Cc3cccc(OCC(=O)O)c3C[C@H]2C[C@H]1O [inhaled treprostinil, Treprostinil]
[1]; 52-week period
  AE related to treprostinil: cough: 47.1%
  AE related to treprostinil: headache: 58.8%
  AE related to treprostinil: hot flush: 23.5%
  AE related to treprostinil: throat irritation: 29.4%
[1]; all AEs, 52-week period
  Intensity of AEs: mild‐moderate intensity
[1]; four times daily in Japanese patients with PAH
  Tolerability: well tolerated
[1]; over 52 weeks, n = 17
  AE related to treprostinil: Blood pressure decreased: 2 (11.8) n (%)
  AE related to treprostinil: Diarrhoea: 2 (11.8) n (%)
  AE related to treprostinil: Dizziness: 2 (11.8) n (%)
  AE related to treprostinil: Head discomfort: 3 (17.6) n (%)
  AE related to treprostinil: Hot flush: 4 (23.5) n (%)
  AE related to treprostinil: Nausea: 3 (17.6) n (%)
  AE related to treprostinil: Oropharyngeal discomfort: 3 (17.6) n (%)
  AE related to treprostinil: Oropharyngeal pain: 2 (11.8) n (%)
  AE related to treprostinil: Pyrexia: 2 (11.8) n (%)
  AE related to treprostinil: cough: 8 (47.1) n (%)
  AE related to treprostinil: headache: 10 (58.8) n (%)
  AE related to treprostinil: throat irritation: 5 (29.4) n (%)
  Deaths: no deaths
[1]; [13]
  Deaths: 0 n (%)
  Total patients with at least one AE: 17 n (%) and 17 (100.0) n (%)
  Total patients with at least one AE related to treprostinil: 17 n (%) and 17 (100.0) n (%)
[2]; long-term treatment period, patients who had been receiving an ERA
  Add-on therapy with a PDE5 inhibitor/sGC stimulator: two patients
[2]; main treatment period (12 weeks)
  Needed additional PAH-specific therapy: no patient
[2]; throughout the 52 weeks
  Death, transplantation, or hospitalization due to worsening PAH: no patient
[3]
  Mean C max, Japanese vs non-Japanese healthy adults: 1.2 fold
[4]; 13 patients receiving a combination of an ERA and a PDE5 inhibitor/sGC stimulator
  Best change from baseline in PVRI at Week 12: −36.7 ± 25.0%
[4]; [14]
  CO: 4.9 ± 1.6 L/min
  Cardiac index: 3.0 ± 0.9 L/min/m^2
  PAWP: 9.4 ± 4.2 mmHg
  PVR: 4.5 ± 1.8 Wood units
  PVRI: 7.4 ± 2.8 Wood units·m^2
  SVR: 17.8 ± 6.5 Wood units
  SVRI: 28.8 ± 9.5 Wood units·m^2
  SvO2: 71.3 ± 5.6%
  mPAP: 30.5 ± 10.1 mmHg
  mRAP: 4.5 ± 3.1 mmHg
[4]; [15]
  CO: 5.0 ± 1.5 L/min
  Cardiac index: 3.0 ± 0.9 L/min/m^2
  PAWP: 8.9 ± 3.9 mmHg
  PVR: 4.4 ± 2.0 Wood units
  PVRI: 7.3 ± 3.1 Wood units·m^2
  SVR: 17.7 ± 6.2 Wood units
  SVRI: 28.7 ± 9.2 Wood units·m^2
  SvO2: 70.0 ± 5.8%
  mPAP: 30.1 ± 10.3 mmHg
  mRAP: 4.8 ± 3.3 mmHg
[4]; [16]
  CO: 5.1 ± 1.7 L/min
  Cardiac index: 3.1 ± 0.9 L/min/m^2
  PAWP: 8.5 ± 4.0 mmHg
  PVR: 4.2 ± 1.9 Wood units
  PVRI: 6.9 ± 2.9 Wood units·m^2
  SVR: 17.5 ± 6.4 Wood units
  SVRI: 28.4 ± 9.4 Wood units·m^2
  SvO2: 71.5 ± 5.5%
  mPAP: 29.8 ± 9.9 mmHg
  mRAP: 4.4 ± 3.0 mmHg
[4]; [17]
  Change from baseline in PVR: −19.6 ± 26.8%
  Change from baseline in PVRI: −19.2 ± 26.8%
  Change from baseline in mPAP: −4.0 ± 6.1 mmHg
[4]; [18]
  CO: 4.6 ± 1.3 L/min
  Cardiac index: 2.8 ± 0.8 L/min/m^2
  PAWP: 8.8 ± 4.1 mmHg
  PVR: 5.7 ± 2.2 Wood units
  PVRI: 9.3 ± 3.1 Wood units·m^2
  SVR: 19.5 ± 6.2 Wood units
  SVRI: 31.7 ± 8.7 Wood units·m^2
  SvO2: 71.2 ± 5.3%
  mPAP: 34.1 ± 9.8 mmHg
  mRAP: 5.0 ± 3.5 mmHg
[4]; one patient who was treatment-naïve
  Best change from baseline in PVRI at Week 12: −54.7%
[4]; post-inhalation best, n = 17
  % Change from baseline to Week 12 in CO: 18.3 ± 20.0 (8.0 to 28.6) %
  % Change from baseline to Week 12 in PAWP: 24.2 ± 60.9 (−7.1 to 55.5) %
  % Change from baseline to Week 12 in PVR: −39.7 ± 25.6 (−52.9 to −26.5) %
  % Change from baseline to Week 12 in PVRI (primary endpoint): −39.4 ± 25.5 (−52.6 to −26.3) %
  % Change from baseline to Week 12 in SVR: −15.3 ± 24.0 (−27.7 to −3.0) %
  % Change from baseline to Week 12 in SVRI: −14.8 ± 24.4 (−27.4 to −2.3) %
  % Change from baseline to Week 12 in SvO2: 2.7 ± 5.8 (−0.3 to 5.7) %
  % Change from baseline to Week 12 in cardiac index: 17.8 ± 20.3 (7.3 to 28.2) %
  % Change from baseline to Week 12 in mPAP: −21.7 ± 19.7 (−31.9 to −11.6) %
  % Change from baseline to Week 12 in mRAP: −0.3 ± 57.0 (−31.9 to 31.2) %
  Change from baseline to Week 12 in PVR: −2.9 ± 2.0 (−4.0 to −1.9) Wood units
  Change from baseline to Week 12 in PVRI: −4.7 ± 3.0 (−6.2 to −3.1) Wood units·m^2
  Change from baseline to Week 12 in SVR: −3.3 ± 4.4 (−5.6 to −1.1) Wood units
  Change from baseline to Week 12 in SVRI: −5.3 ± 7.3 (−9.1 to −1.5) Wood units·m^2
  Change from baseline to Week 12 in mPAP: −8.3 ± 6.8 (−11.8 to −4.8) mmHg
[4]; three patients receiving an ERA
  Best change from baseline in PVRI at Week 12: −46.0 ± 35.1%
[5]; Week 12
  WHO functional class improved: four
[5]; Week 12 (n = 17)
  WHO functional class I: 1 (5.9) n (%)
  WHO functional class II: 13 (76.5) n (%)
  WHO functional class III: 3 (17.6) n (%)
[5]; Week 52 (n = 16)
  WHO functional class I: 2 (12.5) n (%)
  WHO functional class II: 12 (75.0) n (%)
  WHO functional class III: 2 (12.5) n (%)
[5]; baseline to Week 12 (n = 17)
  WHO functional class shift II -> I: 1 (5.9) n (%)
  WHO functional class shift II -> II: 10 (58.8) n (%)
  WHO functional class shift III -> II: 3 (17.6) n (%)
  WHO functional class shift III -> III: 3 (17.6) n (%)
[5]; baseline to Week 52 (n = 16)
  WHO functional class shift II -> I: 2 (12.5) n (%)
  WHO functional class shift II -> II: 9 (56.3) n (%)
  WHO functional class shift III -> II: 3 (18.8) n (%)
  WHO functional class shift III -> III: 2 (12.5) n (%)
[5]; throughout the 52 weeks
  Deterioration of WHO functional class: no patient
[6]; [19]
  MRT: 55.8 ± 10.2 min
  Vd/F: 76.7 ± 52.2 L
  k el: 0.000272 s⁻¹
[6]; nine breaths (54 μg) four times daily
  Time detectable in the plasma after inhalation: approximately 4 h
[7]; Week 12
  Mean change from baseline in MLWHF global score: −6.6 ± 12.1
[7]; Week 52
  Mean change from baseline in MLWHF global score: −5.8 ± 13.4
[8]; Week 6
  Mean change from baseline in NT-proBNP level: -34.6 ± 100.0 pg/mL
[8]; Week 12
  Mean change from baseline in NT-proBNP level: -35.5 ± 165.5 pg/mL
[8]; Week 52
  Mean change from baseline in NT-proBNP level: -77.1 ± 194.1 pg/mL
[9]; Week 12
  Mean change from baseline in trough 6MWD: +17.8 ± 35.5 m
[9]; Weeks 6, 12, and 52
  Change from baseline in Borg Dyspnea Score: No significant changes
[10]
  Geometric mean C max: 1.02 ng/mL

## CC#CCC(C)[C@H](O)/C=C/[C@@H]1[C@H]2C/C(=C/CCCC(=O)O)C[C@H]2C[C@H]1O (stereo partly drawn) [iloprost]
[11]
  Best change from baseline in mPAP: −6.75 mmHg

## CC(C)N(CCCCOCC(=O)NS(C)(=O)=O)c1cnc(-c2ccccc2)c(-c2ccccc2)n1 [selexipag]
[12]
  Change from baseline in mPAP: −3.1 mmHg
